Laboratory results as given in ChEMBL document CHEMBL4680142, “Thiazolidine-2,4-dione-based irreversible allosteric IKK-β kinase inhibitors: Optimization into in vivo active anti-inflammatory agents” (Eur J Med Chem, 2020).
The source made the active and inactive calls. No cut-off for these calls is given here.

Assays:
[1] = target: T1, Inhibitor of nuclear factor kappa-B kinase subunit beta (Homo sapiens, UniProt O14920); experiment: Allosteric inhibition of IKKbeta (unknown origin) using 5FAM-GRHDSGLDSMK-NH2 as substrate incubated for 10 mins followed by substrate addition and measured after 40 mins by TR-FRET assay
T1 sequence (O14920 whole entry): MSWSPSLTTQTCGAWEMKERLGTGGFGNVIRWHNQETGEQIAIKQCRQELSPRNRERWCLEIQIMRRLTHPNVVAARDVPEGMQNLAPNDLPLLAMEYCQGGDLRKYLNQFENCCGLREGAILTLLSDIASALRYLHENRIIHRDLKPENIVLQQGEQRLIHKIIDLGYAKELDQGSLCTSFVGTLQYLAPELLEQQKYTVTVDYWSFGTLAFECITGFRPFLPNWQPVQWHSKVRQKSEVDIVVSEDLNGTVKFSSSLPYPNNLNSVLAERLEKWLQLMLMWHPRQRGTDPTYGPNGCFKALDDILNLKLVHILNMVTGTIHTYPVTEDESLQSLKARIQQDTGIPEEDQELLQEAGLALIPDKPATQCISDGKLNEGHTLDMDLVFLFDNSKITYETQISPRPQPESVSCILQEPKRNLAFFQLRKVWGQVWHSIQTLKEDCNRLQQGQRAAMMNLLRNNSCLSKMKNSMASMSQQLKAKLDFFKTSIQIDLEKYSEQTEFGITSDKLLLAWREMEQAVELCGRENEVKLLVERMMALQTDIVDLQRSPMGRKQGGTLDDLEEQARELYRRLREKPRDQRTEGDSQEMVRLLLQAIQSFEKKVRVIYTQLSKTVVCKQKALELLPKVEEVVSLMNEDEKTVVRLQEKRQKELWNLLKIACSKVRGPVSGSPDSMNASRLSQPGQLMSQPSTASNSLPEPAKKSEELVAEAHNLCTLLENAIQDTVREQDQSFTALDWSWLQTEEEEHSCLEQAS
How it was run: (§1)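 Kinetic IMAP TR-FRET run with 0.5 µg/mL IKK2 in 10 mM Tris-HCl pH 7.2, 10 mM MgCl2, 0.05% NaN3, 1 mM DTT, 0.01% Tween-20. Compound (ten doses, 30 to 0.001 µM) pre-incubated with enzyme 10 min, then 1 µM IκBα-derived substrate and 3 µM ATP added. Room temperature. Reactions run 0, 20, 40 or 60 min. Ten-point curves fitted by nonlinear regression.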

[2] = target: T2, Inhibitor of nuclear factor kappa-B kinase subunit beta (Homo sapiens) (UniProt O14920); experiment: Allosteric inhibition of IKKbeta (unknown origin) assessed as inactivation constant using 5FAM-GRHDSGLDSMK-NH2 as substrate incubated for 10 mins followed by substrate addition and measured upto 60 mins by TR-FRET assay; conditions: filed as negative allosteric modulator, time 70.0 min
T2 sequence (whole entry): T1 sequence (O14920 whole entry)
How it was run: (§2)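 IKK2 (0.5 µg/mL) in 10 mM Tris-HCl pH 7.2, 10 mM MgCl2, 0.05% NaN3, 1 mM DTT, 0.01% Tween-20, room temperature. Compound (30 to 0.001 µM, ten roughly three-fold dilutions) preincubated 10 min with enzyme. Reaction started with 1 µM 5FAM-IκBα peptide and 3 µM ATP, run 0, 20, 40 or 60 min. IMAP binding reagent/terbium donor detection, TR-FRET read at 495/520 nm. Kobs fitted against concentration by nonlinear regression.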

RAW264.7 [3] = experiment: Antiinflammatory activity against mouse RAW264.7 cells assessed as reduction in LPS-induced PGE2 production at 10 uM incubated for 1 hr followed by LPS stimulation and measured after 24 hrs by ELISA (reference value: 33.64 ng/ml); format: functional; conditions: time 25 hrs
How it was run: (§3)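 RAW 264.7 cells (DMEM, 10% FBS, 37 °C, 5% CO2) plated at 2×10^5 cells/mL and left overnight. Compounds (0.1, 1, 10 µM) or NS-398 given for 1 h, then LPS 10 ng/mL for 24 h. Culture medium assayed by ELISA: competitive colorimetric for PGE2/TNF-α, mouse DuoSet for TNF-α/IL-6. IC50 is the concentration lowering the mediator to 50%.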

[4] = target: T1, Inhibitor of nuclear factor kappa-B kinase subunit beta; experiment: Allosteric inhibition of IKKbeta (unknown origin) using 5FAM-GRHDSGLDSMK-NH2 as substrate incubated for 10 mins followed by substrate addition and measured after 20 mins by TR-FRET assay; how it was run: as §1
[5] = target: T2, Inhibitor of nuclear factor kappa-B kinase subunit beta (Homo sapiens); experiment: Allosteric inhibition of IKKbeta (unknown origin) at 0.001 to 30 uM using 5FAM-GRHDSGLDSMK-NH2 as substrate incubated for 10 mins followed by substrate addition and measured after 60 mins by TR-FRET assay relative to control; conditions: filed as negative allosteric modulator, dose 0.001-30 µM, time 70.0 min; how it was run: as §2
RAW264.7 [6] = experiment: Antiinflammatory activity against mouse RAW264.7 cells assessed as reduction in LPS-induced IL-6 level incubated for 1 hr followed by LPS stimulation and measured after 24 hrs by ELISA; format: functional, cell-based; how it was run: as §3
Mus musculus = experiment: Antiinflammatory activity against LPS-induced sepsis C57BL/6 mouse model assessed as organism survival rate at 5 to 50 mg/kg, po administered 1 hr before LPS stimulation and measured after 16 hrs relative to control; format: functional; conditions: dose 5-50 mg/kg, time 17 hrs
How it was run: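 Male C57BL/6 mice (6 or 10 weeks), water only for 24 h beforehand. Compound given orally at 5 or 50 mg/kg 1 h before intraperitoneal injection of LPS (Salmonella enterica serotype enteritidis, 25 mg/kg in PBS); controls received PBS. Survival monitored for 36 h.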

RAW264.7 [7] = experiment: Cytotoxicity against mouse RAW264.7 cells assessed as reduction in cell viability at 6 uM incubated for 24 hrs by MTT assay; format: cell-based; conditions: raw264.7, 24 h
How it was run: (§4)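 MTT viability in RAW 264.7 cells seeded at 1×10^5 cells/mL and incubated overnight. Compounds added with or without LPS (1 µg/mL) for 24 h. MTT for 4 h at 37 °C, formazan dissolved in DMSO, absorbance read at 540 nm. IC80 is the concentration reducing viability to 80% with LPS.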

RAW264.7 [8] = experiment: Antiinflammatory activity against mouse RAW264.7 cells assessed as reduction in LPS-induced TNF-alpha level at 0.1 to 1 uM incubated for 1 hr followed by LPS stimulation and measured after 24 hrs by ELISA; format: functional, cell-based; conditions: dose 0.1-1 µM, time 25.0 hrs; how it was run: as §3
RAW264.7 [9] = experiment: Cytotoxicity against mouse RAW264.7 cells assessed as reduction in cell viability incubated for 24 hrs in presence of LPS by MTT assay; format: cell-based; conditions: RAW264.7, 24 h; how it was run: as §4
[10] = target: T2, Inhibitor of nuclear factor kappa-B kinase subunit beta (Homo sapiens); experiment: Allosteric inhibition of IKKbeta (unknown origin) using 5FAM-GRHDSGLDSMK-NH2 as substrate at 0.001 to 30 uM pretreated for 10 mins followed by substrate addition measured immediately by TR-FRET assay; conditions: filed as negative allosteric modulator, dose 0.001-30 µM; how it was run: as §2
[11] = Cytotoxicity against non-stimulated mouse RAW264.7 cells upto 10 uM after 24 hrs by MTT assay; conditions: raw264.7, 24 h
RAW264.7 [12] = experiment: Antiinflammatory activity against mouse RAW264.7 cells assessed as reduction in LPS-induced PGE2 production at 0.1 to 1 uM incubated for 1 hr followed by LPS stimulation and measured after 24 hrs by ELISA; format: functional, cell-based; conditions: dose 0.1-1 µM, time 25.0 hrs; how it was run: as §3

`CN1CCN(CCCOc2ccc(N3C(=O)S/C(=C\c4ccc(Oc5ccc(C#N)cc5)cc4)C3=O)cc2)CC1` gave an IC50 [1] of 251 nM, a Kinact [2] of 0.013 min⁻¹ and an Activity (RAW264.7 [3]) of 16.53 ng/mL. The IC50 [4] was 347 nM, the inhibition [5] was -0.38% and the IC50 (RAW264.7 [6]) was greater than 10000 nM. The Survival (Mus musculus) was 100%, the Activity (RAW264.7 [7]) was “Non-Toxic” and the inhibition (RAW264.7 [8]) was “inactive”. The IC80 (RAW264.7 [9]) was greater than 10000 nM, the inhibition [10] was -9.33% and the Activity [11] was “Non-Toxic”.

`CN1CCN(CCCCCOc2cccc(N3C(=O)S/C(=C\c4ccc(Oc5ccc([N+](=O)[O-])cc5)cc4)C3=O)c2)CC1` gave an IC50 [1] of 219 nM, a Kinact [2] of 0.027 min⁻¹ and an Activity (RAW264.7 [3]) of 19.04 ng/mL. The IC50 [4] was 245 nM, the inhibition [5] was -3.88% and the IC50 (RAW264.7 [6]) was greater than 10000 nM. For the same compound, the Activity (RAW264.7 [7]) was “Non-Toxic”, the Activity (RAW264.7 [12]) was “inactive” and the IC80 (RAW264.7 [9]) was greater than 10000 nM. The inhibition [10] was -5.63% and the Activity [11] was “Non-Toxic”.
